# NRP1-CendR mod = modulators of CendR peptide binding to NRP-1, primary screen, biochemical, fluorescence polarization, uHTS | Neuropilin-1 (Homo sapiens), O14786 | FAM-RPARPAR peptide binding to NRP-1 | inhibition, % at 25 µM | 0.85% of 360,000 active | AID 602438, 2012;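 active = inhibition or corrected inhibition above about 18%, plus a signal ratio from 0.5 to 1.5, limit read from the data, passing the limit was not always enough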
# sPLA2-III inh = human group III sPLA2 inhibitors, primary screen, biochemical, QFRET, BODIPY PC-A2 liposome substrate | Group 3 secretory phospholipase A2 (Homo sapiens), Q9NZ20 | QFRET BODIPY PC-A2 liposome hydrolysis, fluorescence | inhibition, % at 12.2 µM | 0.56% of 370,000 active;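 active = inhibition above mean plus 3 SD of compounds lying within the high and low control bounds, cut at about 19% in these data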
# Lipid droplet = inhibitors of hepatocyte lipid droplet formation, primary screen, imaging, high-throughput imaging, BODIPY stain | AML12 mouse hepatocytes, oleate lipid droplets | inhibition, % at 6.5 µM | 0.4% of 240,000 active | AID 1656, 2009;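 active = lipid droplet intensity inhibited by at least 50%, with more than 500 cells counted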
#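 Assay system: AML12 hepatocytes (mouse) / Also added: 100 µM oleic acid challenge / Times: overnight treatment with compound plus oleate / Detection: high-content imaging of BODIPY-stained droplets and DAPI nuclei / Evaluation: % inhibition of lipid droplet signal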
# Arrestin-AP2 inh = inhibitors of beta-arrestin/AP2 binding, primary screen, biochemical, GPCR trafficking, flow cytometry; beta-arrestin 1 C-terminal peptide binding to AP2 beta2-adaptin appendage (human); FITC-arrestin peptide / GST-AP2 beads; AP2 beta2 appendage carries R879A mutation; inhibition, % at 10 µM; 0.31% of 340,000 active; AID 504490, 2011;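 active = inhibition above a set limit, near 3 SD of compounds lacking own fluorescence, cut at about 54% in these data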
#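 System: GST-AP2 R879A glutathione beads; medium: PBS, Tween 20 0.05%, BSA 0.1%; reagent: fluorescein-tagged arrestin peptide at 50 nM final; schedule: pre-incubation 12 min, peptide binding 1 h, room temperature; detection: flow cytometry, FL1 (488/535 nm); read-out: inhibition as reduced fluorescein signal on beads, percent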
# HTR2A ag = mouse Htr2a agonists via beta-arrestin recruitment, primary screen, cell-based, luminescence | 0.66% of 360,000 active | AID 624169, 2012 | CHO-K1 mHTR2A beta-arrestin complementation; percent of 30 µM serotonin response | activation, % at 7.6 µM;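 active = activation above a run cutoff, the mean activation of all tested compounds plus 3 SD, cut at about 14% in these data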
# Target sequence (P35363 whole entry, looked up): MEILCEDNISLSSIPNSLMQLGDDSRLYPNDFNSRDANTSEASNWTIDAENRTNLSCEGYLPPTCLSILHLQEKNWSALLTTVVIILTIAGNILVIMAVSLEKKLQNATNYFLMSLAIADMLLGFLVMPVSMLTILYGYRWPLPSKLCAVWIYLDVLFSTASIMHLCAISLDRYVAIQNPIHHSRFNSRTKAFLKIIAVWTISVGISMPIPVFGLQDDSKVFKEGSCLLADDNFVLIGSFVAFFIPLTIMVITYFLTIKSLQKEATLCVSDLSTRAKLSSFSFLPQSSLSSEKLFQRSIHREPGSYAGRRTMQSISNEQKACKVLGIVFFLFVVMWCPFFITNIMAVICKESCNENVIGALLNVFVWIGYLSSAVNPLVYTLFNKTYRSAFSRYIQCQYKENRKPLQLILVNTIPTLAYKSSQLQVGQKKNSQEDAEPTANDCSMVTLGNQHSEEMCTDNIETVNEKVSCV
# PfM18AAP inh = PfM18AAP inhibitors, malaria aminopeptidase, primary screen, biochemical, QFRET, recombinant enzyme; M18 aspartyl aminopeptidase (Plasmodium falciparum 3D7); H-Glu-NHMec fluorogenic cleavage; inhibition, % at 7.35 µM; 1.2% of 290,000 active;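 active = inhibition above the campaign mean inhibition over all tested compounds plus 3 SD, cut at about 28% in these data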
# Hits are given with their value; n = inactive; x = not tested or not shown. The list is not random: actives were taken first. Their share in the collection is about 3.3%.
SMILES,NRP1-CendR mod,sPLA2-III inh,Lipid droplet,Arrestin-AP2 inh,HTR2A ag,PfM18AAP inh
O=C(CC1CCCC1)N[C@H](C(=O)N1CCC[C@H]1C(=O)NC1CCCC1)c1ccccc1,x,n,x,x,x,x
CCn1c(Cc2cccs2)nnc1SCC(=O)Nc1cccc2ccccc12,x,n,x,x,x,x
CCCNC(=O)C1(C)CCCN(Cc2cc(-c3ccccc3)n(C)n2)C1 (stereo not drawn),n,n,x,x,n,x
CCC[C@@H](/C=C/C(=O)OC(C)(C)C)Sc1ccc(N)cc1,x,n,x,x,x,x
CCOC(=O)C1(C)CCN1C(=O)c1cncc(Br)c1 (stereo not drawn),n,n,x,x,n,x
CCC(=O)Nc1cccc(NC(=S)NC(=O)c2ccc(Cl)cc2)c1,n,n,n,n,n,n
C[C@H](CO)N1C[C@H](C)[C@@H](CN(C)C(=O)Nc2ccc(C(F)(F)F)cc2)Oc2c(NS(=O)(=O)c3ccccc3)cccc2C1=O,36,n,x,n,n,x
COc1ccc(Cn2cc(CN3CC(N4CCN(Cc5ccccc5F)CC4)CS3(=O)=O)nn2)cc1 (stereo not drawn),n,n,x,x,n,x
CCOC(=O)CC[C@@]1(C(=O)OCC)C[C@@H](CC(=O)NCC23CC4CC(CC(C4)C2)C3)C(=O)N2CCCC=C21,x,n,x,x,x,x
CCN1CCN(CC2CC3C=CC2C3)CC1 (stereo not drawn),31.2,n,n,n,n,n
CC1(Cc2cc(Cl)ccc2C(F)(F)F)C(=O)Nc2cc(F)ccc21 (stereo not drawn),n,x,x,x,n,x
CCCC(=O)NC(c1ccc(C)cc1)c1ccc2cccnc2c1O (stereo not drawn),n,x,n,n,n,n
C=CC[C@@H](CC(=O)N[C@H](CO)Cc1ccccc1)C(=O)N[C@H](COC(=O)[C@@H](CC=C)CC(=O)OC(C)(C)C)Cc1c[nH]c2ccccc12,26.7,n,x,n,n,x
O=C1CSC(=S)N1N1C(=O)c2cccc([N+](=O)[O-])c2C1=O,x,x,n,x,x,43
COC(=O)c1cc2c(c3c4ccccc4n(S(=O)(=O)c4ccc(OC)cc4)c13)C(=O)N(Cc1ccc(N(C)C)cc1)C2,x,n,x,x,x,x
COC(=O)[C@@]1(Sc2ccccc2)CC(=O)N[C@@H]1c1ccccc1,n,n,x,x,n,x
CCOC(=O)C1CCN(C(=O)c2ccccc2NC(=O)c2ccc(Br)cc2)CC1,n,n,n,n,n,n
CCCn1c(-c2ccncc2)n[nH]c1=S,n,n,n,n,n,n
CC1(C)CCC/C(=C\c2ccccc2)C1=O,20,n,x,n,n,x
CC(=O)Nc1ccc(-c2ccnc3c2CC(C(=O)Nc2cccnc2)O3)cc1 (stereo not drawn),27,n,x,x,n,x
O=C(Nc1nnc(CCN2CCOCC2)s1)C1CCCCC1,37,n,n,n,n,n
O=C(NCCCn1ccnc1)c1ccc(Cl)c(S(=O)(=O)N2CCOCC2)c1,35,n,x,n,n,n
O=C(NCSc1ccnc(SCNC(=O)c2ccccc2)n1)c1ccccc1,n,n,n,n,n,38
COc1ccc(S(=O)(=O)NC2CC2)cc1Br,27,n,n,n,n,n
O=c1[nH]c2ccc([N+](=O)[O-])cc2nc1/C=C(\O)c1ccccc1,84,n,n,n,n,n
SMILES,NRP1-CendR mod,sPLA2-III inh,Lipid droplet,Arrestin-AP2 inh,HTR2A ag,PfM18AAP inh
CCN1C(=O)[C@H]2[C@@H](c3ccc(-c4cccc(Cl)c4)cc3)N3CCCC[C@@]3(C(=O)OC)[C@H]2C1=O,n,n,x,n,n,x
CN(C)/C=C/c1c([N+](=O)[O-])c2ccc(O)cc2n1-c1ccccc1,33,n,n,n,n,n
CN1OC[C@@H]2CN3C(=Nc4cc(C(F)(F)F)cc(C(F)(F)F)c4)Sc4ccccc4[C@@H]3C[C@@H]21,x,n,x,x,x,x
Cc1ccc(C)c(NC(=O)CN(C)C(=O)c2cc(C3CC3)nn2-c2ccccc2)c1,n,n,x,n,n,x
CCn1cnc2c(NCc3cccnc3)nc(C#N)nc21,x,n,x,x,x,x
Cc1cccc(C)c1NC(=O)C1(C)CCC(=O)N1C1CC1 (stereo not drawn),n,n,x,x,n,x
Cc1cccc(COc2ccc(S(=O)(=O)N3CCOCC3)cc2[N+](=O)[O-])c1,19.6,n,x,n,n,x
CCCCn1nnnc1C(c1cc2ccccc2o1)N1CCN(c2cc(C)nc3ccccc23)CC1 (stereo not drawn),n,n,x,x,n,x
COc1ccc(NC(=O)N(C)C[C@H]2Oc3c(NC(=O)Nc4ccc(C(F)(F)F)cc4)cccc3C(=O)N([C@H](C)CO)C[C@@H]2C)cc1,n,n,x,n,23,x
O=C(O)c1ccccc1N=Nc1ccc(O)cc1,n,n,x,n,19,x
COc1ccc(-c2ccc(OC)c([C@H]3[C@H]4C=CC[C@@H](C)[C@@H]4C(=O)N3Cc3ccccc3)c2)cc1C,29,n,n,n,n,x
Cc1cc(NC(=O)Nc2ccc(F)c(Cl)c2)no1,n,n,n,n,n,n
O=C(Nc1ccc(-c2nnc3n2CCCCC3)cc1)c1ccco1,34,n,n,n,n,n
Cc1ccc(NC(=O)c2ccc3nc(N4CCOCC4)sc3c2)c(Cl)c1,n,n,n,n,n,29.3
Cc1ccc(S(=O)(=O)CC(=O)N2CCCC2)cc1,n,n,n,n,n,n
CC(C)C[C@@H](CNCC(=O)[C@H](Cc1c[nH]c2ccccc12)NC(=O)c1[nH]cnc1C(=O)N[C@@H](C)CN)NC(=O)c1nc[nH]c1C(=O)N[C@@H](Cc1ccccc1)C(=O)O,n,n,x,n,n,x
O=[N+]([O-])c1ccccc1CN1CCN(c2ncccn2)CC1,n,n,n,n,n,n
COc1ccc(CNC(=O)C2(CC3CC(c4ccccc4)=NO3)CCN(C(=O)Cc3ccc(F)cc3)CC2)cc1 (stereo not drawn),n,n,x,n,n,x
O=C(Nc1ccc(F)cc1)N1CCN(c2nc3ccccc3s2)CC1,n,n,x,n,23,n
C[N+](C)(CC#Cc1ccccc1)CC(=O)c1ccccc1,41.9,n,n,n,n,n
COc1ccc(NC(=S)NNC(=O)CCn2cc([N+](=O)[O-])cn2)cc1,30,n,n,n,n,n
Cc1cc2c(SCC(=O)NCC3CCCO3)ncnc2s1 (stereo not drawn),n,n,n,n,n,n
Cc1ccc2c(c1)Sc1c(ccc3ccccc13)N2,48,n,n,n,n,28

# High-throughput results deposited in PubChem BioAssay by several laboratories.
